Active and inactive are the calls of the source. No cut-off for these calls is given here.

Assay [1] has as its target Transporter (Rattus norvegicus) (UniProt Q63380). The assay can be described thus: Displacement of [3H]nisoxetine from NET in Sprague-Dawley rat brain membranes at 10 uM. Type of assay: cell membranes. The settings on record: Membrane. (In a radioligand displacement assay an active substance lowers the binding of a labelled ligand.)
Assay [2] has as its target Sodium-dependent serotonin transporter (Rattus norvegicus) (UniProt P31652). The assay can be described thus: Displacement of [3H]citalopram from SERT in Sprague-Dawley rat brain membranes at 10 uM. The assay is classed as cell membranes. Particulars: Membrane.
Assay [3] addresses Sodium-dependent dopamine transporter (Rattus norvegicus, UniProt P23977). Type of assay: cell membranes, Sprague-Dawley, Brain, Membrane.
In assay [4] the target is Sodium-dependent serotonin transporter (Rattus norvegicus, UniProt P31652). The assay can be described thus: Displacement of [3H]citalopram from SERT in Sprague-Dawley rat brain membranes. The assay is classed as cell membranes, Membrane.
Another assay has as its target Transporter (Rattus norvegicus, UniProt Q63380). The experiment in a line: Displacement of [3H]nisoxetine from NET in Sprague-Dawley rat brain membranes. The assay is classed as cell membranes, Membrane.
Assay [5] concerns the target Sodium-dependent dopamine transporter (Rattus norvegicus) (UniProt P23977). The assay can be described thus: Inhibition of [3H]dopamine uptake at DAT in Sprague-Dawley rat brain membranes at 10 uM. Type of assay: cell membranes. Particulars: Membrane.
In the next assay the test system is Mus musculus. The assay can be described thus: Increase in horizontal locomotor activity in mouse measured after 30 mins post 4 hrs drug administration. Type of assay: functional, organism-based. In outline:
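Mice; horizontal locomotor activity counts per min recorded over the first 30 min of each of the 4 h after drug injection. Several doses (mg/kg) were tested to give dose-effect curves. Each point is the average of six mice.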

Transporter (Rattus norvegicus), sequence (Q63380 as listed by the source): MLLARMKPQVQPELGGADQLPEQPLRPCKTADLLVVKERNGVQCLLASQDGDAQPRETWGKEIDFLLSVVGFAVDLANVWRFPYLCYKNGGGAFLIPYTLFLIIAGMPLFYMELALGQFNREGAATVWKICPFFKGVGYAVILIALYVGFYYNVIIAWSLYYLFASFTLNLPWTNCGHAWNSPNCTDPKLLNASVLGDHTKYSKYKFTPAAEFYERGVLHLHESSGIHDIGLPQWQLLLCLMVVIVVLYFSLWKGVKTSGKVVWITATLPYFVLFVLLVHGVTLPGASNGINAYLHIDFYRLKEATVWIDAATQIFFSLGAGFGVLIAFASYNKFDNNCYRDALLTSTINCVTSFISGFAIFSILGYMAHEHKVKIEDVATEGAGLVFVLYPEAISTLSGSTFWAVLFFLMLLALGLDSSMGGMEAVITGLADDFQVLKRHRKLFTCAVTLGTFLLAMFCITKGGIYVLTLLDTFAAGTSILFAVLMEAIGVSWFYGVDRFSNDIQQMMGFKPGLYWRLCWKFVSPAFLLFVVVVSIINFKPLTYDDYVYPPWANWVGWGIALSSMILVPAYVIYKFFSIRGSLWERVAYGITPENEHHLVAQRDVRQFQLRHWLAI
Transporter, sequence (Q63380 whole entry): as the sequence (Q63380 as listed by the source) above
Sodium-dependent dopamine transporter, sequence (P23977 whole entry): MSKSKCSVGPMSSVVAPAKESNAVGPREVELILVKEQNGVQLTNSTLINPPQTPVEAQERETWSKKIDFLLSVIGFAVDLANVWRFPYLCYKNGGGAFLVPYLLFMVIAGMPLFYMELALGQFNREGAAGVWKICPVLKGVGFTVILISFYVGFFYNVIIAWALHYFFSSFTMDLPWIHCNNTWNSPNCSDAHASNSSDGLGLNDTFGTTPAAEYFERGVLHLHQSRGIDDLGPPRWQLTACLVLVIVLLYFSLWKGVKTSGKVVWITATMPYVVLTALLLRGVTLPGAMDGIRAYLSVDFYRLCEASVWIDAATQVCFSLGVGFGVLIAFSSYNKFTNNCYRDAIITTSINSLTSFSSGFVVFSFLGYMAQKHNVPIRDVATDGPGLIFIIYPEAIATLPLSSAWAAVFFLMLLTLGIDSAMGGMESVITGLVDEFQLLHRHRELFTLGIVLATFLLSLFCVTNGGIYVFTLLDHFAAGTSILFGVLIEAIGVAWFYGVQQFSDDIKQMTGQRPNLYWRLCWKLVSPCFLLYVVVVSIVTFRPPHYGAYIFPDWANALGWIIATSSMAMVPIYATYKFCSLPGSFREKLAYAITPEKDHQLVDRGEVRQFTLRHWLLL
Sodium-dependent dopamine transporter (Rattus norvegicus), sequence (P23977 whole entry): as above
Sodium-dependent serotonin transporter, sequence (P31652 whole entry): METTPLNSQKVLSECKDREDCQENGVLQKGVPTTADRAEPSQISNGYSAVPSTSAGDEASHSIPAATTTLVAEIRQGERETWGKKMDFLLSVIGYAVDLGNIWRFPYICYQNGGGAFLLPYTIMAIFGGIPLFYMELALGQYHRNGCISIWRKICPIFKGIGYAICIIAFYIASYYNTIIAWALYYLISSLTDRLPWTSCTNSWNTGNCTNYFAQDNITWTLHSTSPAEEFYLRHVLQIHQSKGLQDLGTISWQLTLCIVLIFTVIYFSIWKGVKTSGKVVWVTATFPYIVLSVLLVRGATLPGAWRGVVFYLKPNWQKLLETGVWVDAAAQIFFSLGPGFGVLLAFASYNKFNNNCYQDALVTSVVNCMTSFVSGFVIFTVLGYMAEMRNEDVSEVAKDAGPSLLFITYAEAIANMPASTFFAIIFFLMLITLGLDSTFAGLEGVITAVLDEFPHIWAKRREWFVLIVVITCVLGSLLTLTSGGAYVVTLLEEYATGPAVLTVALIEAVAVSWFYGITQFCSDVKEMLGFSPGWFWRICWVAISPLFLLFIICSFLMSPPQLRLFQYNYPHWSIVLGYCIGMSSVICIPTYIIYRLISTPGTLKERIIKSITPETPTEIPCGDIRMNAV
Sodium-dependent serotonin transporter (Rattus norvegicus), sequence (P31652 whole entry): as above

For `NC(=O)CSC(c1ccc(F)cc1)c1ccc(F)cc1`, the inhibition entry in assay [1] and in assay [2] was “inactive” each time. In addition, the affinity in assay [3], expressed as Ki, was 1.57 µM.
Take `CN(C)C(=O)CSC(c1ccc(F)cc1)c1ccc(F)cc1`: in assay [1], the inhibition result was “inactive”. The values for the Ki in assay [4] and in assay [3] were 25.9 µM and 9.51 µM, respectively.
Consider `NC(=O)CSC(c1ccc(Cl)cc1)c1ccc(Cl)cc1`, for which the inhibition constant Ki (usually the equilibrium dissociation constant of an inhibitor or competing ligand from its target) in assay [4] came out at 12.7 µM; in assay [3] it was 2.23 µM.
Consider `O=C(C[S+]([O-])C(c1ccccc1)c1ccccc1)NCCCc1ccccc1` (racemic), for which the inhibition result in assay [1] and in assay [2] was “inactive” throughout. In assay [3], this compound yielded a Ki of 2.66 µM.
As for `NC(=O)C[S+]([O-])C(c1ccc(Br)cc1)c1ccc(Br)cc1` (racemic), the inhibition entry in assay [1] is “inactive”. Besides, the Ki in assay [4] amounted to 10.6 µM; in assay [3] it was 0.6 µM.
Turning to `NC(=O)CSC(c1ccc(Br)cc1)c1ccc(Br)cc1`, the inhibitory constant (Ki) in assay [4] was 2.2 µM; in assay [3] it was 1.93 µM; at Transporter, 77.7 µM.
For `[O-][S+](CCN1CCOCC1)C(c1ccccc1)c1ccccc1` (racemic), the inhibition result in assay [1], in assay [5] and in assay [2] was “inactive” throughout.
On to `CNC(=O)C[S+]([O-])C(c1ccc(Br)cc1)c1ccc(Br)cc1` (racemic), for which the inhibition entry in assay [1] is “inactive”. For the same compound, the results for the inhibitory constant (Ki) in assay [4] and in assay [3] were 33.2 µM and 1.65 µM, respectively.
Turning to `CN(C)C(=O)CSC(c1ccc(Br)cc1)c1ccc(Br)cc1`, the Ki in assay [4] came out at 3.21 µM; in assay [3], 2.45 µM; at Transporter, 19.2 µM.
For `CN(C)C(=O)CSC(c1ccc(Cl)cc1)c1ccc(Cl)cc1`, in that order: 5.98 µM, 4.51 µM and 42.5 µM.
Turning to `CN(C)C(=O)C[S+]([O-])C(c1ccc(F)cc1)c1ccc(F)cc1` (racemic), the inhibition entry in assay [1] and in assay [5] was “inactive” in each case. This compound yielded a Ki in assay [4] of 16.2 µM.
Regarding `CN(C)C(=O)C[S+]([O-])C(c1ccccc1)c1ccccc1` (racemic), the inhibition result in assay [1], in assay [5] and in assay [2] was “inactive” in each case.
Consider `NC(=O)C[S+]([O-])C(c1ccc(Cl)cc1)c1ccc(Cl)cc1` (racemic), for which the inhibition entry in assay [1] is “inactive”. Besides, the affinity in assay [4], expressed as Ki, was 39 µM. Further, the Activity result with Mus musculus was “Dose-dependent effect”.
Take `CN(C)C(=O)C[S+]([O-])C(c1ccc(Cl)cc1)c1ccc(Cl)cc1` (racemic): in assay [1], the inhibition entry was “inactive”. The Ki is 22.3 µM in assay [4] and 34.6 µM in assay [3].
Consider `NC(=O)C[S+]([O-])C(c1ccccc1)c1ccccc1` (racemic), for which the inhibition entry in assay [1] and in assay [2] was “inactive” each time. Moreover, the Activity result in the assay on Mus musculus was “Dose-dependent effect”.
Take `NC(=O)C[S@+]([O-])C(c1ccccc1)c1ccccc1`: the inhibition result in assay [1] and in assay [2] was “inactive” each time. The Activity result with Mus musculus is “Dose-dependent effect”.
For the compound `NC(=O)C[S@@+]([O-])C(c1ccccc1)c1ccccc1`, the inhibition entry in assay [1] and in assay [2] was “inactive” each time. For the same compound, in the assay on Mus musculus, the Activity result was “Dose-dependent effect”.
With `CN(C)C(=O)CSC(c1ccccc1)c1ccccc1`, the inhibition result in assay [1] and in assay [2] was “inactive” each time. Moreover, the Ki in assay [3] amounted to 16.5 µM.
In the case of `CN(C)C(=O)C[S+]([O-])C(c1ccc(Br)cc1)c1ccc(Br)cc1` (racemic), the inhibition entry in assay [1] was “inactive”. The Ki in assay [4] turned out to be 14.2 µM; in assay [3] it was 21.3 µM.
Take `CN(C)CC[S+]([O-])C(c1ccc(Cl)cc1)c1ccc(Cl)cc1` (racemic): the Ki in assay [4] amounted to 0.406 µM; in assay [3] it was 2.89 µM; at Transporter it was 36.2 µM.
As to `CNC(=O)C[S+]([O-])C(c1ccc(Cl)cc1)c1ccc(Cl)cc1` (racemic), the inhibition entry in assay [1] and in assay [2] was “inactive” in each case. The Ki in assay [3] is 2.44 µM.
Turning to `NC(=O)C[S+]([O-])C(c1ccc(F)cc1)c1ccc(F)cc1` (racemic), the inhibition result in assay [1] and in assay [2] was “inactive” throughout. For the same compound, the inhibition constant Ki in assay [3] stood at 2.19 µM.
On to `CN(C)CC[S+]([O-])C(c1ccccc1)c1ccccc1` (racemic), for which the inhibition result in assay [1] and in assay [5] was “inactive” throughout. Moreover, in assay [4], the inhibitory constant (Ki) was found to be 45.8 µM.

The values are drawn from ChEMBL document CHEMBL1671828 (ACS Med Chem Lett, 2011).
